Columns and labels:
Liver microsomes = assay: Intrinsic clearance in human liver microsomes after 15 mins; assay type: ADME, Microsome
How it was run: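 Compound at 0.3 μmol/L (0.03% DMSO final) was incubated with pooled human liver microsomes (0.1 mg/mL protein) and an NADPH-generating system at 37 °C for 0 and 15 min. Reactions were quenched with acetonitrile/methanol containing internal standard. Parent depletion was measured by LC/MS/MS. Values are the mean of six measurements.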

[1] = Oral bioavailability in CD1 (ICR) mouse at 10 mg/kg; assay type: ADME, organism-based; details: in vivo
How it was run: (§1)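 Male fasted CD1 (ICR) mice dosed i.v. 3 mg/kg or p.o. 10 mg/kg (10 mL/kg each). Vehicle was DMSO/5% glucose with 1/250 volume 5 mol/L HCl (1:19 i.v., 1:9 p.o.). Vena cava blood was drawn at 0.083 (i.v. only), 0.25, 0.5, 1, 2, 4, 6, 8 and 24 h, n = 4 per time point. Plasma was extracted and assayed by reversed-phase HPLC with fluorescence detection. Values are the mean of four animals.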

[2] = Clearance in CD1 (ICR) mouse at 3 mg/kg, iv; assay type: ADME, organism-based; set-up: dose 3 mg/kg, route intravenous; details: in vivo; how it was run: as §1
[3] = Tmax in CD1 (ICR) mouse 10 mg/kg, po; assay type: ADME, organism-based; set-up: dose 10 mg/kg, route oral; details: in vivo; how it was run: as §1
[4] = Terminal half life in CD1 (ICR) mouse at 3 mg/kg, iv; assay type: ADME, organism-based; set-up: dose 3 mg/kg, route intravenous; details: in vivo, read-out: beta t1/2 (converted); how it was run: as §1
[5] = AUC in CD1 (ICR) mouse at 10 mg/kg, po; assay type: ADME, organism-based; set-up: dose 10 mg/kg, route oral; details: plasma; how it was run: as §1
[6] = Cmax in CD1 (ICR) mouse at 10 mg/kg, po; assay type: ADME, organism-based; set-up: dose 10 mg/kg, route oral; details: in vivo; how it was run: as §1
[7] = AUC in CD1 (ICR) mouse at 3 mg/kg, iv; assay type: ADME, organism-based; set-up: dose 3 mg/kg, route intravenous; details: plasma; how it was run: as §1
[8] = Volume of distribution at steady state in CD1 (ICR) mouse 3 mg/kg, iv; assay type: ADME, organism-based; set-up: dose 3 mg/kg, route intravenous; details: in vivo, read-out: Vdss; how it was run: as §1

Row | CLint (Liver microsomes) | SMILES | also measured
1 | 440 µL/min/mg | CCc1nn2c(-c3c(OC)cc(C)cc3OC)cccc2c1N(CC1CCOCC1)CC1CC1 | –
2 | 890 µL/min/mg | CCCN(CC1CCOCC1)c1c(CC)nn2c(-c3c(OC)cc(C)cc3OC)cccc12 | –
3 | 450 µL/min/mg | CCc1nn2c(-c3c(OC)cc(OC)cc3OC)cccc2c1N(CC1CCOCC1)CC1CC1 | –
4 | 1350 µL/min/mg | CCc1nn2c(-c3c(C)cc(C)cc3OC)cccc2c1N(CC1CC1)CC1CCOC1 (centres undefined) | –
5 | 700 µL/min/mg | CCCN(CC1CCOCC1)c1c(CC)nn2c(-c3c(OC)cc(COC)cc3OC)cccc12 | –
6 | 600 µL/min/mg | CCc1nn2c(-c3cc(OC)c(OC)cc3OC)cccc2c1N(CC1CCOCC1)CC1CC1 | –
7 | 450 µL/min/mg | CCc1nn2c(-c3c(C)cc(C)cc3OC)cccc2c1N(CC1CCOCC1)CC1CC1 | –
8 | 1690 µL/min/mg | CCc1nn2c(-c3c(C)cc(C)cc3OC)cccc2c1N(CCOC)CC1CC1 | –
9 | – | CCc1nn2c(-c3c(OC)cc(COC)cc3OC)cccc2c1N(CC1CCOCC1)CC1CC1.Cc1ccc(S(=O)(=O)O)cc1 | bioavailability [1]: 31%; clearance [2]: 43.3 mL/min/kg; Tmax [3]: 0.25 h; half-life [4]: 2.2 h; AUC [5]: 870 ng·h/mL; Cmax [6]: 320 ng/mL; AUC [7]: 850 ng·h/mL; Vd [8]: 3.74 L/kg
10 | 1120 µL/min/mg | CCc1nn2c(-c3c(C)cc(C)cc3OC)cccc2c1N(CC1CC1)CC1CC1 | –
11 | 450 µL/min/mg | CCc1nn2c(-c3c(C)cc(OC)cc3OC)cccc2c1N(CC1CCOCC1)CC1CC1 | –
12 | 530 µL/min/mg | CCc1nn2c(-c3c(COC)cc(OC)cc3OC)cccc2c1N(CC1CCOCC1)CC1CC1 | –
13 | 300 µL/min/mg | CCc1nn2c(-c3c(OC)cc(COC)cc3OC)cccc2c1N(CC1CCOCC1)CC1CC1 | –
14 | 520 µL/min/mg | CCOCc1cc(OC)c(-c2cccc3c(N(CC4CCOCC4)CC4CC4)c(CC)nn23)c(OC)c1 | –
15 | 570 µL/min/mg | COc1cc(C)cc(OC)c1-c1cccc2c(N(CC3CCOCC3)CC3CC3)c(OC)nn12 | –
16 | 340 µL/min/mg | COCc1cc(OC)c(-c2cccc3c(N(CC4CCOCC4)CC4CC4)c(SC)nn23)c(OC)c1 | –
17 | 1230 µL/min/mg | CCc1nn2c(-c3c(C)cc(C)cc3OC)cccc2c1N(CC1CC1)CC1CCCO1 (centres undefined) | –
18 | 760 µL/min/mg | COCc1cc(OC)c(-c2cccc3c(N(CC4CCOCC4)CC4CC4)c(OC)nn23)c(OC)c1 | –
19 | 740 µL/min/mg | CCc1nn2c(-c3c(OC)cccc3OC)cccc2c1N(CC1CCOCC1)CC1CC1 | –
20 | 1100 µL/min/mg | COCc1cc(OC)c(-c2cccc3c(N(CC4CCOCC4)CC4CC4)c(C#N)nn23)c(OC)c1 | –
21 | 110 µL/min/mg | COCc1cc(OC)c(-c2cccc3c(N(CC4CCOCC4)CC4CC4)c(C)nn23)c(OC)c1 | –
22 | 1410 µL/min/mg | CCc1nn2c(-c3c(C)cc(C)cc3OC)cccc2c1N(CCCF)CC1CC1 | –
